Source: ChEMBL document CHEMBL4038305, “Benzoxaborole Antimalarial Agents. Part 5. Lead Optimization of Novel Amide Pyrazinyloxy Benzoxaboroles and Identification of a Preclinical Candidate” (J Med Chem, 2017)

Assays:
Plasmodium berghei [1] = assay: Antimalarial activity against Plasmodium berghei infected in Swiss Webster mouse assessed as mouse survival rate at 3.7 mg/kg administered once daily via oral gavage for 4 consecutive days beginning 1 hr after infection measured on day 5 post infection relative to control; type: functional
How it was run: (§1)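 P. berghei-infected erythrocytes taken from a previously infected mouse were injected intraperitoneally. Oral dosing, once daily for 4 consecutive days, began 1 h after infection, in polyethylene glycol 300/propylene glycol/water (55/25/20 by weight). Chloroquine at 30 mg/kg was the positive control, with a vehicle-only group. Percent survival was recorded daily from day 4 to day 20.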

Plasmodium berghei [2] = assay: Antimalarial activity against Plasmodium berghei infected in Swiss Webster mouse assessed as mouse survival rate at 11 mg/kg administered once daily via oral gavage for 4 consecutive days beginning 1 hr after infection measured on day 4 post infection relative to control; type: functional; how it was run: as §1
Plasmodium berghei [3] = assay: Antimalarial activity against Plasmodium berghei infected in Swiss Webster mouse assessed as mouse survival rate at 33 mg/kg administered once daily via oral gavage for 4 consecutive days beginning 1 hr after infection measured on day 11 post infection relative to control; type: functional; how it was run: as §1
Plasmodium berghei [4] = assay: Antimalarial activity against Plasmodium berghei infected in Swiss Webster mouse assessed as mouse survival rate at 1.2 mg/kg administered once daily via oral gavage for 4 consecutive days beginning 1 hr after infection measured on day 7 post infection relative to control; type: functional
How it was run: (§2)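 Mice given an intraperitoneal injection of P. berghei-infected erythrocytes taken from a previously infected animal. Oral dosing once daily for 4 consecutive days, starting 1 h after infection. Vehicle: polyethylene glycol 300/propylene glycol/water (weight ratio 55/25/20). Percent survival recorded daily from day 4 to day 20. Chloroquine 30 mg/kg and vehicle-only groups served as controls.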

Plasmodium berghei [5] = assay: Antimalarial activity against Plasmodium berghei infected in Swiss Webster mouse assessed as mouse survival rate at 100 mg/kg administered once daily via oral gavage for 4 consecutive days beginning 1 hr after infection measured on day 11 post infection relative to control; type: functional; how it was run: as §2
Plasmodium berghei [6] = assay: Antimalarial activity against Plasmodium berghei infected in Swiss Webster mouse assessed as mouse survival rate at 0.4 mg/kg administered once daily via oral gavage for 4 consecutive days beginning 1 hr after infection measured on day 5 post infection relative to control; type: functional; how it was run: as §2
Plasmodium berghei [7] = assay: Antimalarial activity against Plasmodium berghei infected in Swiss Webster mouse assessed as mouse survival rate at 100 mg/kg administered once daily via oral gavage for 4 consecutive days beginning 1 hr after infection measured on day 4 post infection relative to control; type: functional; how it was run: as §2
Plasmodium berghei [8] = assay: Antimalarial activity against Plasmodium berghei infected in Swiss Webster mouse assessed as mouse survival rate at 100 mg/kg administered once daily via oral gavage for 4 consecutive days beginning 1 hr after infection measured on day 10 post infection relative to control; type: functional; how it was run: as §2
Plasmodium berghei [9] = assay: Antimalarial activity against Plasmodium berghei infected in Swiss Webster mouse assessed as mouse survival rate at 3.7 mg/kg administered once daily via oral gavage for 4 consecutive days beginning 1 hr after infection measured on day 6 post infection relative to control; type: functional; how it was run: as §1
Plasmodium berghei [10] = assay: Antimalarial activity against Plasmodium berghei infected in Swiss Webster mouse assessed as mouse survival rate at 33 mg/kg administered once daily via oral gavage for 4 consecutive days beginning 1 hr after infection measured on day 10 post infection relative to control; type: functional; how it was run: as §1
Plasmodium berghei [11] = assay: Antimalarial activity against Plasmodium berghei infected in Swiss Webster mouse assessed as mouse survival rate at 100 mg/kg administered once daily via oral gavage for 4 consecutive days beginning 1 hr after infection measured on day 9 post infection relative to control; type: functional; how it was run: as §2
Plasmodium berghei [12] = assay: Antimalarial activity against Plasmodium berghei infected in Swiss Webster mouse assessed as mouse survival rate at 1.2 mg/kg administered once daily via oral gavage for 4 consecutive days beginning 1 hr after infection measured on day 4 post infection relative to control; type: functional; how it was run: as §2
Plasmodium berghei [13] = assay: Antimalarial activity against Plasmodium berghei infected in Swiss Webster mouse assessed as mouse survival rate at 33 mg/kg administered once daily via oral gavage for 4 consecutive days beginning 1 hr after infection measured on day 4 post infection relative to control; type: functional; how it was run: as §1
Plasmodium berghei [14] = assay: Antimalarial activity against Plasmodium berghei infected in Swiss Webster mouse assessed as mouse survival rate at 1.2 mg/kg administered once daily via oral gavage for 4 consecutive days beginning 1 hr after infection measured on day 6 post infection relative to control; type: functional; how it was run: as §2
Plasmodium berghei [15] = assay: Antimalarial activity against Plasmodium berghei infected in Swiss Webster mouse assessed as mouse survival rate at 1.2 mg/kg administered once daily via oral gavage for 4 consecutive days beginning 1 hr after infection measured on day 5 post infection relative to control; type: functional; how it was run: as §2
Plasmodium falciparum [16] = assay: Antimalarial activity against chloroquine-sensitive Plasmodium falciparum 3D7 infected in human erythrocytes assessed as reduction in [3H]-hypoxanthine incorporation preincubated for 24 hrs followed by [3H]-hypoxanthine addition measured after 24 hrs by scintillation counting method; type: functional, cell-based
How it was run: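 P. falciparum 3D7 cultures were exposed to the compound for 48 h, with atovaquone as the reference control. IC50 was taken from three replicates.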

Plasmodium berghei [17] = assay: Antimalarial activity against Plasmodium berghei infected in Swiss Webster mouse assessed as mouse survival rate administered once daily via oral gavage for 4 consecutive days beginning 1 hr after infection measured on day 4 post infection; type: functional; how it was run: as §2
Plasmodium berghei [18] = assay: Antimalarial activity against Plasmodium berghei infected in Swiss Webster mouse assessed as mouse survival rate at 100 mg/kg administered once daily via oral gavage for 4 consecutive days beginning 1 hr after infection measured on day 12 post infection relative to control; type: functional; how it was run: as §2
Plasmodium falciparum [19] = assay: Antimalarial activity against Plasmodium falciparum 3D7 0087/N9 infected in NOD/SCID IL2R gamma null mouse assessed as reduction in parasitemia administered once daily via oral gavage for 4 consecutive days measured on day 4 post infection; type: functional; details: 3D7 0087/N9, po, 96 h
How it was run: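 Human-erythrocyte-engrafted NODscidIL2Rγnull mice carrying P. falciparum Pf3D70087/N9 in peripheral blood; compound given orally once daily for four consecutive days.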

Plasmodium berghei [20] = assay: Antimalarial activity against Plasmodium berghei infected in Swiss Webster mouse assessed as mouse survival rate at 33 mg/kg administered once daily via oral gavage for 4 consecutive days beginning 1 hr after infection measured on day 12 post infection relative to control; type: functional; how it was run: as §1
Plasmodium berghei [21] = assay: Antimalarial activity against Plasmodium berghei infected in Swiss Webster mouse assessed as mouse survival rate at 33 mg/kg administered once daily via oral gavage for 4 consecutive days beginning 1 hr after infection measured on day 13 post infection relative to control; type: functional; how it was run: as §1
Plasmodium berghei [22] = assay: Antimalarial activity against Plasmodium berghei infected in Swiss Webster mouse assessed as mouse survival rate at 100 mg/kg administered once daily via oral gavage for 4 consecutive days beginning 1 hr after infection measured on day 13 post infection relative to control; type: functional; how it was run: as §2
Plasmodium berghei [23] = assay: Antimalarial activity against Plasmodium berghei infected in Swiss Webster mouse assessed as mouse survival rate at 0.1 mg/kg administered once daily via oral gavage for 4 consecutive days beginning 1 hr after infection measured on day 4 post infection relative to control; type: functional; how it was run: as §2
Plasmodium berghei [24] = assay: Antimalarial activity against Plasmodium berghei infected in Swiss Webster mouse assessed as mouse survival rate at 33 mg/kg administered once daily via oral gavage for 4 consecutive days beginning 1 hr after infection measured on day 14 post infection relative to control; type: functional; how it was run: as §1
Plasmodium berghei [25] = assay: Antimalarial activity against Plasmodium berghei infected in Swiss Webster mouse assessed as mouse survival rate at 0.1 mg/kg administered once daily via oral gavage for 4 consecutive days beginning 1 hr after infection measured on day 7 post infection relative to control; type: functional; how it was run: as §2
[26] = Metabolic stability in human hepatocytes at 22 uM after 44 hrs; type: ADME, cell-based, Hepatocyte
Plasmodium berghei [27] = assay: Antimalarial activity against Plasmodium berghei infected in Swiss Webster mouse assessed as mouse survival rate at 0.1 mg/kg administered once daily via oral gavage for 4 consecutive days beginning 1 hr after infection measured on day 5 post infection relative to control; type: functional; how it was run: as §2

Compound	survival at 3.7 mg/kg (Plasmodium berghei [1])	survival at 11 mg/kg (Plasmodium berghei [2])	survival at 33 mg/kg (Plasmodium berghei [3])	survival at 1.2 mg/kg (Plasmodium berghei [4])	survival at 100 mg/kg (Plasmodium berghei [5])	survival at 0.4 mg/kg (Plasmodium berghei [6])	survival at 100 mg/kg (Plasmodium berghei [7])	survival at 100 mg/kg (Plasmodium berghei [8])	survival at 3.7 mg/kg (Plasmodium berghei [9])	survival at 33 mg/kg (Plasmodium berghei [10])	survival at 100 mg/kg (Plasmodium berghei [11])	survival at 1.2 mg/kg (Plasmodium berghei [12])	survival at 33 mg/kg (Plasmodium berghei [13])	survival at 1.2 mg/kg (Plasmodium berghei [14])	survival at 1.2 mg/kg (Plasmodium berghei [15])	IC50 (Plasmodium falciparum [16])	ED90 (Plasmodium berghei [17])	survival at 100 mg/kg (Plasmodium berghei [18])	ED90 (Plasmodium falciparum [19])	survival at 100 mg/kg (Plasmodium berghei [22])	also measured
Cc1c(Oc2cnc(C(=O)N[C@@H](CO)CC(F)(F)F)cn2)ccc2c1B(O)OC2	100%	100%	0%	0%	0%	100%	100%	100%	100%	60%	100%	100%	100%	100%	100%	149 nM	7.3 mg/kg				
Cc1c(Oc2cnc(C(=O)NC(C)CO)cn2)ccc2c1B(O)OC2 (stereo not given)		100%			40%		100%	40%			80%		100%			994 nM	44.3 mg/kg	0%			
Cc1c(Oc2cnc(C(=O)NCCO)cn2)ccc2c1B(O)OC2	100%	100%		0%			100%	0%	100%		40%	100%	100%	100%	100%	1080 nM	56.1 mg/kg				
Cc1c(Oc2cnc(C(=O)N3CC(O)(C4CC4)C3)cn2)ccc2c1B(O)OC2	100%	100%	40%	0%	100%	100%	100%	100%	100%	40%	100%	100%	100%	100%	100%	134 nM	10.3 mg/kg	100%	< 5 mg/kg	100%	survival at 33 mg/kg (Plasmodium berghei [20]): 40%; survival at 33 mg/kg (Plasmodium berghei [21]): 40%; survival at 0.1 mg/kg (Plasmodium berghei [23]): 100%; survival at 33 mg/kg (Plasmodium berghei [24]): 0%; survival at 0.1 mg/kg (Plasmodium berghei [25]): 0%; Stability [26]: Stable; survival at 0.1 mg/kg (Plasmodium berghei [27]): 100%
Cc1c(Oc2cnc(C(=O)N3CC(O)(C(C)C)C3)cn2)ccc2c1B(O)OC2	100%	100%	100%		100%	100%	100%	100%	100%	100%	100%		100%			57 nM	4.5 mg/kg	100%	< 5 mg/kg	100%	survival at 33 mg/kg (Plasmodium berghei [20]): 100%; survival at 33 mg/kg (Plasmodium berghei [21]): 100%; survival at 0.1 mg/kg (Plasmodium berghei [23]): 100%; survival at 33 mg/kg (Plasmodium berghei [24]): 0%; survival at 0.1 mg/kg (Plasmodium berghei [25]): 0%; Stability [26]: Stable; survival at 0.1 mg/kg (Plasmodium berghei [27]): 100%
CCC[C@H](CO)NC(=O)c1cnc(Oc2ccc3c(c2C)B(O)OC3)cn1	100%	100%		0%	20%		100%	100%	100%		100%	100%	100%	100%	100%	201 nM	11.7 mg/kg	20%	2.5 mg/kg	20%	
Cc1c(Oc2cnc(C(=O)N3CC(O)(C(F)(F)F)C3)cn2)ccc2c1B(O)OC2	100%	100%	50%		100%	100%	100%	100%	100%	50%	100%		100%			8 nM	5.7 mg/kg	100%	< 5 mg/kg	100%	survival at 33 mg/kg (Plasmodium berghei [20]): 50%; survival at 33 mg/kg (Plasmodium berghei [21]): 50%; survival at 0.1 mg/kg (Plasmodium berghei [23]): 100%; survival at 33 mg/kg (Plasmodium berghei [24]): 0%; survival at 0.1 mg/kg (Plasmodium berghei [25]): 0%; Stability [26]: Stable; survival at 0.1 mg/kg (Plasmodium berghei [27]): 100%
CCCC1(O)CN(C(=O)c2cnc(Oc3ccc4c(c3C)B(O)OC4)cn2)C1	100%	100%	100%	0%	100%	100%	100%	100%	100%	100%	100%	100%	100%	100%	100%	54 nM	3.3 mg/kg	100%		100%	survival at 33 mg/kg (Plasmodium berghei [20]): 100%; survival at 33 mg/kg (Plasmodium berghei [21]): 100%; survival at 0.1 mg/kg (Plasmodium berghei [23]): 100%; survival at 33 mg/kg (Plasmodium berghei [24]): 0%; survival at 0.1 mg/kg (Plasmodium berghei [25]): 0%; Stability [26]: Stable; survival at 0.1 mg/kg (Plasmodium berghei [27]): 100%
